NR2E3 ag-1 – activates human NR2E3 receptor | inhibition of corepressor binding, % at 3.98 µM | AID 602229 | actives 0.35% (n = 360,000) | CHO-S Gal4-NCOR/VP16-NR2E3 two-hybrid, luciferase;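 active = inhibition above the mean of all tested compounds plus 3 SD, cut at about 70% in these data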;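 also: 0% = DMSO with NR2E3 transfected cells and 100% = cells lacking NR2E3 construct; higher means lower luciferase signal from less NR2E3 corepressor binding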
Rev-erbA mod – modulates human Rev-erb alpha binding to DNA | Rev-erbα–FITC-DNA binding, fluorescence polarization, 90 min | activity, % at 10 µM | actives 0.79% (n = 370,000);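 active = activity above about 14%, limit read from the data; passing the limit was not always enough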;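 also: 0% = DMSO wells with 35 nM protein and 100% = DMSO wells with 750 nM protein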
Target sequence (P20393 whole entry, looked up): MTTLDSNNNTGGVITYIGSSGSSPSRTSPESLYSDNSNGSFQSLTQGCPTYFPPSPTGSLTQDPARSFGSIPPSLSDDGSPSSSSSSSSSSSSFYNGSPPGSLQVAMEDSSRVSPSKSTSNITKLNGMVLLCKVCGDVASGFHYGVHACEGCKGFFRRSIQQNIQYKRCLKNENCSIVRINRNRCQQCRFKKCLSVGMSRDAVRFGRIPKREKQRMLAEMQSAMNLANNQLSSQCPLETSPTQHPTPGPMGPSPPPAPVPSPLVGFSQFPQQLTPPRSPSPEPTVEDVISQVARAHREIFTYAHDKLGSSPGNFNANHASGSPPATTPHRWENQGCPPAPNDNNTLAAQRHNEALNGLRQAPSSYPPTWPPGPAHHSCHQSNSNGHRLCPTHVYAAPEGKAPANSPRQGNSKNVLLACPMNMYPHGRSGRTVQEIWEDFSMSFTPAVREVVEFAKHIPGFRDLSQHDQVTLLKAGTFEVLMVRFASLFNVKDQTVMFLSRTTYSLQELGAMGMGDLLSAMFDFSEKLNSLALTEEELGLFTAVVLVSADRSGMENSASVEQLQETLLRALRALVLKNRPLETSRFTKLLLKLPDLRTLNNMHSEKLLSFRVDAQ
PG9 Ab binder – small molecules binding HIV-1 gp120 antibody PG9; TR-FRET gp120-PG9 antibody binding; inhibition, % at 6.7 µM; actives 0.43% (n = 360,000); in the data active = inhibition above about 8.5%
NR2E3 ag-2 – activates human photoreceptor nuclear receptor NR2E3; Q9Y5X4; GST-NR2E3/biotin-RetCOR TR-FRET, 1536-well; inhibition of corepressor binding, % at 4.78 µM; actives 0.12% (n = 320,000); AID 2300;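 active = percent inhibition above the cutoff of mean plus 3 SD of all tested compounds, set per screening campaign, cut at about 20% in these data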;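 also: 0% = DMSO wells and 100% = biotin wells as full block of FRET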
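Test system: GST-NR2E3 and biotin-RetCOR proteins | Quantity: 1.35 nM GST-tagged NR2E3 final | Medium: Tris pH 7.5 | Also added: 7 nM biotin-RetCOR | Dosing: Compound at 4.8 µM, single dose | Timing: 5 h at 4 °C | Detection: Time-resolved FRET | Read-out basis: Percent inhibition | Benchmarks: Biotin wells as high control, 0.6% DMSO wells as low control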
NR2E3 ag conf – NR2E3 agonism confirmed in two-hybrid assay | inhibition, % at 3.98 µM | CHO-S mammalian two-hybrid NR2E3-NCOR, luciferase luminescence | actives 51% (n = 2,300) | shares compounds with NR2E3 ag-1 | AID 624378;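 active = average inhibition above a cutoff equal to the mean inhibition of all tested compounds plus one SD, cut at about 70% in these data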;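 also: 0% = DMSO in NR2E3 cells and 100% = DMSO in cells lacking NR2E3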
VP16 counter – counter-screen for NR2E3 agonists: GAL4-VP16 reporter inhibitors | inhibition, % at 3.98 µM | shares compounds with NR2E3 ag-1 | AID 624379 | actives 29% (n = 2,300) | CHO-S GAL4-VP16 luciferase reporter, luminescence;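 active = mean inhibition above a cutoff equal to the average over all tested compounds plus one standard deviation, cut at about 70% in these data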;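 also: luciferase from a UAS reporter driven by GAL4-VP16 transactivation; 0% = DMSO with VP16-transfected cells and 100% = DMSO with cells lacking VP16; higher means less reporter light so more repression of VP16 activity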
* marks the source's active call; other numbers are inactive results; · = not tested or not shown. Sampled rows, rich in hits. Any-hit rate of the full collection: about 1.4%.

SMILES	NR2E3 ag-1	Rev-erbA mod	PG9 Ab binder	NR2E3 ag-2	NR2E3 ag conf	VP16 counter
COc1cc(-c2nc3c4ccccc4nc(=S)n3[nH]2)cc(OC)c1OC	0	0	2	4	·	·
COC(=O)c1c(C)oc2ccc(N(C(=O)c3ccncc3)S(=O)(=O)c3ccc(C)cc3C)cc12	91*	-2	0	-2	93*	62
CCOC1=C2[C@@H](CN(S(=O)(=O)c3ccc(C)cc3)[C@H]2c2ccccc2F)[C@H]2C(=O)N(CC)C(=O)[C@H]2C1	-1	5	-1	·	·	·
O=C(CSc1nnc(Cn2nnc3ccccc32)o1)N(Cc1ccc(F)cc1)c1ccccc1	79*	-1	2	-3	88*	74*
COC(=O)[C@]12C[C@H](CC(=O)N3CCN(C(=O)c4ccco4)CC3)C(=O)N(Cc3ccc(Cl)cc3Cl)C1=C[C@H](COCc1ccccc1)O[C@@H]2C	·	9	·	·	·	·
CCOC(=O)N1CCN(C(=O)C[C@@H]2C(=O)N(Cc3ccc(OC)cc3)/C3=C/CCCCC[C@@]32C(=O)OCC)CC1	·	7	·	·	·	·
O=S(=O)(c1cccs1)N1CCN(CC(O)COc2cc(Cl)ccc2Cl)CC1 (stereo not drawn)	89*	1	1	-2	96*	78*
COc1ccc(CCNc2ncnc3[nH]ncc23)cc1OC	-21	2	1	-1	·	·
CC(=O)N1CCN(C(=O)c2ccc(Cl)c(S(=O)(=O)N3CC(C)OC(C)C3)c2)CC1 (stereo not drawn)	49	-4	-1	·	0	4
Cc1ccc(F)cc1C(=O)N1CCCC(C)(C(=O)NS(=O)(=O)C2CC2)C1 (stereo not drawn)	-16	4	0	·	·	·
CCCCSc1nc2c([nH]1)c(=S)n(C)c(=O)n2C	64	5	-2	·	31	-21
COc1ccccc1CNc1nc(NCc2ccc3occc3c2)c2sccc2n1	69	-7	-1	·	53	64
O=C(NC(=O)N1CCN(c2cccc(Cl)c2)CC1)c1ccc(Cl)cc1	80*	0	0	0	95*	54
COc1cc(-c2csc(N3CCC(C(N)=O)CC3)n2)cc(OC)c1OC	·	-2	·	·	·	·
O=c1cc(CSc2ccc(Cl)cc2)nc(-c2ccccn2)[nH]1	101*	1	-1	0	98*	60
COc1ccc(NC(=O)/C(C#N)=C/c2ccc(Br)o2)cc1	-5	-26	1	6	·	·
COc1ccc(CNS(=O)(=O)c2ccc3c(c2)N(C(C)=O)CC(C)S3)cc1 (stereo not drawn)	68	4	3	6	23	37
O=C1Cc2c([nH]c3ccc([N+](=O)[O-])cc23)-c2ccccc2N1	85*	-23	-2	·	97*	71*
COc1ccc(/C(C)=N/NC(=S)NCc2ccco2)cc1	48	5	-1	-1	4	-10
CCc1nc2ccc(C(=O)N(C)C(C)C)cn2c1N(CC)Cc1cccc(Br)c1	72*	9	2	·	69	-10
CSC(=S)N/N=C(\C)c1ccc(Br)cc1	82*	-8	0	-3	-15	-18
CCOC(=O)CC1CCCCN1C(=O)c1cc(COc2cccc3cnccc23)on1 (stereo not drawn)	101*	-3	-3	-2	91*	88*
COc1ccccc1-c1cccc2c3c([nH]c12)[C@@H]1C[C@H]2[C@@H](C(=O)N1CC3)[C@H](C)ON2C	·	-4	1	·	·	·
N#Cc1c(Cl)nc(-c2ccncc2)nc1-c1ccccc1	-24	6	1	3	·	·
COc1ccc2c(c1)C=C(CN1CCC(CO)(CCc3ccccc3)CC1)CO2	-14	0	0	3	·	·
SMILES	NR2E3 ag-1	Rev-erbA mod	PG9 Ab binder	NR2E3 ag-2	NR2E3 ag conf	VP16 counter
O=C(CN1C(=O)C2(OCCCO2)c2ccccc21)NCc1ccc(F)cc1	·	2	·	·	·	·
CN(C)CCCNS(=O)(=O)c1ccc(NC2CCCCCC2)c([N+](=O)[O-])c1	49	4	-1	1	55	64
CC(=O)Nc1ccc(C(=O)N2c3ccccc3N=C(c3ccc4c(c3)OCO4)C2C(=O)NCc2ccccc2)cc1 (stereo not drawn)	·	-1	-3	·	·	·
COCCN(Cc1cc2cc3c(cc2nc1Cl)OCO3)C(=O)Nc1ccc(OC)cc1	-7	23	-3	3	·	·
Cc1cccc(CN2CCN([C@@H]3CS(=O)(=O)N[C@H]3COCc3ccccc3)CC2)c1	10	6	0	·	·	·
O=S(=O)(Nc1nc(-c2ccccc2)cs1)c1cccc(C(F)(F)F)c1	71*	-7	0	0	88*	76*
O=c1c2ccccc2n2c(-c3ccc(C(F)(F)F)cc3)nnc2n1Cc1ccccc1	-24	-2	-1	0	·	·
COc1ccc(-n2nc(C(=O)NCC(=O)Nc3cc(OC)ccc3OC)c3ccccc3c2=O)cc1	-13	4	0	1	·	·
CN(c1ccccc1)S(=O)(=O)c1cccc(NC(=O)CSc2nnc(N)s2)c1	20	0	2	-3	·	·
Cc1c(Cl)cnc(NC(=O)COC(=O)c2ccncc2)c1Cl	-20	-4	0	3	·	·
COCCCN1C(=O)[C@H](CC(=O)N2CCSCC2)[C@]2(C(=O)OC)CCCCC=C12	·	10	·	·	·	·
Cc1ccc(S(=O)(=O)N2C[C@H]3N(C(=O)OC(C)C)N(C(=O)OC(C)C)C[C@H](OC(=O)NCc4ccccc4)[C@@]3(O)C2)cc1	-29	2	2	·	·	·
Nc1ncn([C@@H]2O[C@H](CO)[C@@H](O)[C@H]2O)c(=O)n1	54	-2	-2	-4	40	39
CC(O)CC(=O)OC[C@]12CC[C@H]3[C@@](C)(CC[C@H]4C(C)(C)CCC[C@]34C)[C@@H]1CC(C1=CC(=O)OC1O)O2 (stereo partly drawn)	67	-2	0	·	66	24
Cc1cc(C(=O)CSc2nc3ccccc3[nH]2)c(C)n1CC1CCCO1 (stereo not drawn)	84*	-6	-2	-2	87*	51
COC(=O)C[C@H]1CC[C@@H]2[C@@H](COc3ccc(NC(=O)C4CCCCC4)cc3C(=O)N2C)O1	·	2	·	·	·	·
Cc1nn(CCc2nn[nH]n2)c2nc(C(F)(F)F)cc(C(F)(F)F)c12	-14	4	1	4	·	·
CCOC(=O)N1CCN(c2ncnc3c2[nH]c2ccc(F)cc23)CC1	80*	-7	2	1	95*	73*
CCCCCN1CCCCC(NC(=O)c2ccc(F)cc2)C1=O (stereo not drawn)	·	-1	·	·	·	·
Cc1cnc(NC(=O)C2CC(=O)N(c3cccc(Cl)c3)C2)s1 (stereo not drawn)	86*	6	-3	4	100*	52
CN(Cc1nccs1)C(=O)c1cc(COc2cccc3cnccc23)on1	94*	5	0	-2	81*	76*
COc1cc(/C=N/Nc2nc(Nc3ccc(C)cc3)nc(-n3nc(C)cc3C)n2)cc(OC)c1OC	59	2	-1	-1	18	-18
CC1=C(CC(=O)c2ccccc2)C(=O)c2ccccc2C1=O	55	10	-2	-2	-91	-31
CCc1nc2sc3c(c2c(=S)[nH]1)CC(C)(C)OC3	-19	-3	5	·	·	·
COC(=O)C1CN(Cc2cn(Cc3ccccc3)nn2)CCS(=O)(=O)N1Cc1ccc(F)cc1 (stereo not drawn)	·	-2	·	·	·	·
CC(=O)N1CCc2cc(S(=O)(=O)NCc3ccc(C)cc3)ccc21	53	3	-1	1	52	62
